Data from ChEMBL document CHEMBL1914459 (Bioorg Med Chem Lett, 2011).

System: not listed separately
Assay: Lipophilicity, log D of the compound at pH 7.4
Settings: buffer

Compared with Cc1c(Oc2ccc(Cl)cc2)c2cc(C(F)(F)F)ccc2n1CC(=O)O, Cc1c(Sc2ccc(Cl)cc2)c2cc(F)ccc2n1CC(=O)O is lower in logD: 2.3 for the first, 1.8 for the second.

First: CC(=O)Nc1cccc2c1c(Oc1ccc(Cl)cc1)c(C)n2CC(=O)O
Second: Cc1c(Sc2ccc(Cl)cc2)c2c(NS(C)(=O)=O)cccc2n1CC(=O)O
The logD of the first is lower: -1.4 for the first, 0.2 for the second.

Compared with Cc1c(Sc2ccc(Cl)cc2)c2cc(-c3ccccc3)ccc2n1CC(=O)O, Cc1c(Sc2ccc(Cl)cc2)c2cc(S(C)(=O)=O)ccc2n1CC(=O)O is lower in logD: 3.7 for the first, 0.5 for the second.

Compared with COc1ccc(Sc2c(C)n(CC(=O)O)c3ccc(C)cc23)cc1, Cc1ccc2c(n1)c(Sc1ccc(Cl)cc1)c(C)n2CC(=O)O is lower in logD: 1 for the first, 0.4 for the second.

Going from Cc1c(F)ccc2c1c(Sc1ccc(Cl)cc1)c(C)n2CC(=O)O to Cc1c(Sc2ccc(Cl)cc2)c2c(S(C)(=O)=O)cccc2n1CC(=O)O, the logD falls from 2.2 to 0.6.

Cc1c(S(=O)(=O)c2ccc(Cl)cc2)c2cc(F)ccc2n1CC(=O)O gave a logD of -0.2.

Target: T1, Prostaglandin D2 receptor 2 (Homo sapiens, UniProt Q9Y5Y4)
T1 sequence (Q9Y5Y4 whole entry): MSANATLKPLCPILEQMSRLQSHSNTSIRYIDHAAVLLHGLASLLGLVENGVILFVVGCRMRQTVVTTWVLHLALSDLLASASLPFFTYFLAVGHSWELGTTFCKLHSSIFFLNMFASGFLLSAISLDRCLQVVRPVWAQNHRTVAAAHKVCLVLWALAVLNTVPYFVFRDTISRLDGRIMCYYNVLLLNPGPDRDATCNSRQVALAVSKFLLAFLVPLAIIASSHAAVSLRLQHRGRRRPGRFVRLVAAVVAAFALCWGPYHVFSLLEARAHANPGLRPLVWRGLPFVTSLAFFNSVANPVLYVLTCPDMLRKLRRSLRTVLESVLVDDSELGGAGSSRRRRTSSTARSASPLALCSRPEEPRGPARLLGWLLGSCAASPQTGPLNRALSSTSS
Assay: Antagonist activity at human CRTh2 receptor expressed in HEK cells assessed as inhibition of PGD2-induced calcium flux
Format: functional, cell-based, HEK293
Settings: not given

Going from Cc1c(Sc2ccc(Cl)cc2)c2cc(Cl)ccc2n1CC(=O)O to Cc1ccc2c(c1)c(Sc1ccc(Cl)cc1)c(C)n2CC(=O)O, the IC50 rises from 35 nM to 87 nM (2.5-fold). The first is the more potent here.

Target: Aldehyde reductase AKR1A1 (Homo sapiens)
Assay: Inhibition of human recombinant aldose reductase 1 after 15 mins by spectrophotometry analysis
Settings: not given

Cc1c(Sc2ccc(Cl)cc2)c2cc(F)ccc2n1CC(=O)O and Cc1c(F)ccc2c1c(Sc1ccc(Cl)cc1)c(C)n2CC(=O)O are within 1.5-fold of each other in IC50: 3160 nM for the first, 2240 nM for the second.

Compared with Cc1c(Sc2ccc(Cl)cc2)c2cc(-c3ccccc3)ccc2n1CC(=O)O, COc1ccc(Sc2c(C)n(CC(=O)O)c3ccc(C)cc23)cc1 is 6.3-fold lower in IC50: 1780 nM for the first, 282 nM for the second. The second is the more potent here.

System: not listed separately
Assay: Intrinsic clearance in rat hepatocytes assessed as per 1 x 10^6 cells
Settings: not given

Compared with Cc1c(Sc2ccc(Cl)cc2)c2cc(Cl)c(C#N)cc2n1CC(=O)O, Cc1c(Sc2ccc(Cl)cc2)c2cc(F)ccc2n1CC(=O)O is 1.5-fold lower in hepatocyte CLint: 29 µL/min/1e6 cells for the first, 19 µL/min/1e6 cells for the second.

First: Cc1c(Oc2ccc(Cl)cc2)c2c(-c3ccccc3)cccc2n1CC(=O)O
Second: Cc1c(Sc2ccc(Cl)cc2)c2c(NS(C)(=O)=O)cccc2n1CC(=O)O
The hepatocyte CLint of the first is 2.3-fold higher: 14 µL/min/1e6 cells for the first, 6 µL/min/1e6 cells for the second.

Going from Cc1ccc2c(c1)c(S(=O)(=O)c1ccccc1Cl)c(C)n2CC(=O)O to Cc1c(S(=O)(=O)c2ccc(Cl)cc2)c2cc(F)ccc2n1CC(=O)O, the hepatocyte CLint falls from 21 µL/min/1e6 cells to < 3 µL/min/1e6 cells.

COc1ccc(Sc2c(C)n(CC(=O)O)c3ccc(C)cc23)cc1 and Cc1ccc2c(c1)c(Sc1ccc(Cl)cc1)c(C)n2CC(=O)O are within 1.5-fold of each other in hepatocyte CLint: 24 µL/min/1e6 cells for the first, 18 µL/min/1e6 cells for the second.

System: not listed separately
Assay: Half life in Sprague-Dawley rat at 1 mg/kg, iv
Format: ADME, organism-based
Parameters: dose 1 mg/kg, route intravenous
Settings: in vivo

Cc1c(Sc2ccc(Cl)cc2)c2c(NS(C)(=O)=O)cccc2n1CC(=O)O showed a half-life of 102 min.

Target: not listed separately
Assay: Inhibition of human recombinant aldose reductase 2 after 15 mins by spectrophotometry analysis
Settings: not given

Going from Cc1c(Sc2ccc(Cl)cc2)c2cc(F)ccc2n1CC(=O)O to Cc1c(F)ccc2c1c(Sc1ccc(Cl)cc1)c(C)n2CC(=O)O, the IC50 falls from > 7.94 µM to 3.55 µM.

First: Cc1c(Sc2ccc(Cl)cc2)c2c(NS(C)(=O)=O)cccc2n1CC(=O)O
Second: Cc1c(Sc2ccc(Cl)cc2)c2cc(-c3ccccc3)ccc2n1CC(=O)O
The IC50 of the first is higher: > 5.31 µM for the first, 4.47 µM for the second.

In the case of COc1ccc(Sc2c(C)n(CC(=O)O)c3ccc(C)cc23)cc1, the IC50 is reported as 0.251 µM.

Target: Cytochrome P450 2C9 (Homo sapiens, UniProt P11712)
Assay: Inhibition of CYP2C9
Format: ADME
Settings: not given

Sequence of Cytochrome P450 2C9 (P11712 whole entry): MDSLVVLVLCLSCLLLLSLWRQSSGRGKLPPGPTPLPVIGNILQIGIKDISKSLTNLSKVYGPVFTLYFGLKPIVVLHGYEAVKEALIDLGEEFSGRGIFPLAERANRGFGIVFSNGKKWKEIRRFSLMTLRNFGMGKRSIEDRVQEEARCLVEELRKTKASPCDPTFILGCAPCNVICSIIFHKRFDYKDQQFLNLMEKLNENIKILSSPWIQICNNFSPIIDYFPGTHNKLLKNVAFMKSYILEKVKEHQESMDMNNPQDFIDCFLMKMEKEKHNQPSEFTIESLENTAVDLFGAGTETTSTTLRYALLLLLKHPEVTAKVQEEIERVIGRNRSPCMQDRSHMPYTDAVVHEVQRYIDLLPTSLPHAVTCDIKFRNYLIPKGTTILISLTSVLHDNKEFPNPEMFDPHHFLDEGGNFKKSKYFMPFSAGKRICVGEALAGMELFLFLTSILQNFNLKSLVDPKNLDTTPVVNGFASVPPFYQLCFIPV

First: Cc1c(Sc2ccc(Cl)cc2)c2c(NS(C)(=O)=O)cccc2n1CC(=O)O
Second: Cc1ccc2c(c1)c(Sc1ccc(Cl)cc1)c(C)n2CC(=O)O
The IC50 of the first is 12-fold higher: 10 µM for the first, 0.8 µM for the second.

System: not listed separately
Assay: Clearance in Sprague-Dawley rat at 1 mg/kg, iv
Format: ADME, organism-based
Parameters: dose 1 mg/kg, route intravenous
Settings: in vivo

Cc1c(Sc2ccc(Cl)cc2)c2c(NS(C)(=O)=O)cccc2n1CC(=O)O showed a clearance of 11 mL/min/kg.

System: not listed separately
Assay: Oral bioavailability in Sprague-Dawley rat at 4 mg/kg
Format: ADME, organism-based
Settings: in vivo

Cc1c(Sc2ccc(Cl)cc2)c2c(NS(C)(=O)=O)cccc2n1CC(=O)O gave a bioavailability of 42%.

System: not listed separately
Assay: Volume of distribution at steady state in Sprague-Dawley rat at 1 mg/kg, iv
Format: ADME, organism-based
Parameters: dose 1 mg/kg, route intravenous
Settings: in vivo, read-out: Vdss

For Cc1c(Sc2ccc(Cl)cc2)c2c(NS(C)(=O)=O)cccc2n1CC(=O)O, the Vd was 1.1 L/kg.

Target: T1, Prostaglandin D2 receptor 2
Assay: Displacement of [3H]PGD2 from human CRTH2 receptor
Settings: not given
Procedure, shortened: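 Radioligand binding with ³H-PGD₂ as the labelled ligand; IC₅₀ reported as mean of n >2 measurements.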

Going from O=C(O)Cn1cc(Sc2ccc(Cl)cc2)c2cc(Cl)ccc21 to Cc1c(Sc2ccc(Cl)cc2)c2cc(Cl)ccc2n1CC(=O)O, the IC50 falls from 89 nM to 13 nM (6.8-fold). The second is the more potent here.

Compared with Cn1c(CC(=O)O)c(Sc2ccccc2)c2ccccc21, Cc1c(Sc2ccc(Cl)cc2)c2cc(-c3ccccc3)ccc2n1CC(=O)O is 230-fold lower in IC50: 794 nM for the first, 3.5 nM for the second. The second is the more potent here.

Going from Cc1c(Sc2ccc(Cl)cc2)c2c(-c3nccs3)cccc2n1CC(=O)O to Cc1c(Sc2ccc(Cl)cc2)c2c(S(C)(=O)=O)cccc2n1CC(=O)O, the IC50 rises from 3.5 nM to 11 nM (3.1-fold).

Cc1ccc2c(c1)c(S(=O)(=O)c1c(Cl)cccc1Cl)c(C)n2CC(=O)O and Cc1ccc2c(c1)c(S(=O)(=O)c1ccccc1Cl)c(C)n2CC(=O)O are within 1.5-fold of each other in IC50: 126 nM for the first, 178 nM for the second.

First: Cc1c(Sc2ccc(Cl)cc2)c2cc(Cl)ccc2n1C(C)C(=O)O (stereo not given)
Second: Cc1ccc2c(c1)c(Sc1ccc(Cl)cc1)c(C)n2CC(=O)O
The IC50 of the first is 33-fold higher: 501 nM for the first, 15 nM for the second.

Going from Cc1c(Sc2ccc(Cl)cc2)c2cc(Cl)c(C#N)cc2n1CC(=O)O to Cc1c(Sc2ccc(Cl)cc2)c2cc(F)ccc2n1CC(=O)O, the IC50 falls from 178 nM to 1.6 nM (110-fold).

Compared with Cc1ccc2c(c1)c(S(=O)(=O)c1cccc(Cl)c1)c(C)n2CC(=O)O, Cc1c(S(=O)(=O)c2ccc(Cl)cc2)c2cc(F)ccc2n1CC(=O)O is 11-fold lower in IC50: 79 nM for the first, 7.1 nM for the second. The second is the more potent here.

Compared with CCS(=O)(=O)Nc1cccc2c1c(Oc1ccc(Cl)cc1)c(C)n2CC(=O)O, CC(=O)Nc1cccc2c1c(Oc1ccc(Cl)cc1)c(C)n2CC(=O)O is 2-fold lower in IC50: 36 nM for the first, 18 nM for the second. The second is the more potent here.

First: Cc1c(Oc2ccc(Cl)cc2)c2cc(C(F)(F)F)ccc2n1CC(=O)O
Second: Cc1c(Oc2ccc(Cl)cc2)c2c(-c3ccccc3)cccc2n1CC(=O)O
The IC50 of the first is 2.8-fold higher: 11 nM for the first, 4 nM for the second.

Compared with Cc1c(Sc2ccc(Cl)cc2)c2c(NS(C)(=O)=O)cccc2n1CC(=O)O, Cc1c(Sc2ccc(Cl)cc2)c2cc(S(C)(=O)=O)ccc2n1CC(=O)O is 39-fold higher in IC50: 1.8 nM for the first, 71 nM for the second. The first is the more potent here.

Compared with Cc1c(Sc2ccc(Cl)cc2)c2cc(Cl)ccc2n1Cc1nnn[nH]1, Cc1c(F)ccc2c1c(Sc1ccc(Cl)cc1)c(C)n2CC(=O)O is 1100-fold lower in IC50: 1470 nM for the first, 1.3 nM for the second. The second is the more potent here.

Compared with COc1ccc(Sc2c(C)n(CC(=O)O)c3ccc(C)cc23)cc1, Cc1ccc2c(n1)c(Sc1ccc(Cl)cc1)c(C)n2CC(=O)O is 7.9-fold higher in IC50: 7.1 nM for the first, 56 nM for the second. The first is the more potent here.
